Reference: ChEMBL document CHEMBL5149984, “Discovery of HN37 as a Potent and Chemically Stable Antiepileptic Drug Candidate” (J Med Chem, 2021)

Experiments:
[1] = Neurotoxicity in po dosed Kunming mouse assessed as motor impairment after 1 hr by rotarod test; assay type: toxicity, organism-based; conditions: in vivo
In short: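 Male KM mice dosed intragastrically with compound freshly suspended in 0.5% CMC-Na. Rotarod performance scored 1 h after dosing as the fraction of animals showing motor impairment. Fisher's exact test versus vehicle; TD50 from nonlinear dose−response fit.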

[2] = Toxicity in C57BL/6 mouse assessed as sedative effect at 80 mg/kg; assay type: organism-based; conditions: in vivo
[3] = Tmax in Kunming mouse plasma at 5 mg/kg, po measured upto 24 hrs by LC-MS/MS method; assay type: ADME, organism-based
In short: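 Male KM mice (18–24 g), fasted 12 h before and 2 h after dosing, n = 3 per time point. Oral dose in 5% DMSO/5% Tween 80/90% saline; i.v. dose is that formulation diluted in saline with 1% Tween 80. Blood sampled 0.25–24 h after oral dosing, 0.083–24 h after i.v.; whole brain taken after oral dosing. Acetonitrile extraction with internal standard, LC-MS/MS.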

[4] = AUC(0 to t) in Kunming mouse plasma at 2 mg/kg, iv measured upto 24 hrs by LC-MS/MS method; assay type: ADME, organism-based; parameters: time < 24 hrs, dose 2 mg/kg, route iv
In short: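 KM male mice (18−24 g), fasted 12 h before and 2 h after dosing. HN37 given orally at 5 mg/kg in 5% DMSO/5% Tween 80/90% saline, or iv at 2 mg/kg after dilution in saline with 1% Tween 80; n = 3 per time point. Blood sampled 0.25–24 h (from 0.083 h after iv); whole brain taken after oral dosing. Plasma and brain extracted with acetonitrile, quantified by LC−MS/MS; AUC0−t by trapezoidal method.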

[5] = Tmax in Sprague-Dawley rat at 6 mg/kg, po measured upto 24 hrs by LC-MS/MS method; assay type: ADME, organism-based; conditions: in vivo
In short: (§1)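 Male SD rats (180–220 g) dosed orally at 2, 6 and 20 mg/kg, handled like the mice: fasting, 5% DMSO/5% Tween 80/saline vehicle, acetonitrile extraction, LC-MS/MS of plasma. In a separate set at 6 mg/kg p.o., blood and brain were sampled together.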

[6] = Tmax in Sprague-Dawley rat blood at 6 mg/kg, po measured upto 24 hrs by LC-MS/MS method; assay type: ADME, organism-based; in short: as §1
[7] = Cmax in Sprague-Dawley rat at 20 mg/kg, po measured upto 24 hrs by LC-MS/MS method; assay type: ADME, organism-based; parameters: time < 24 hrs, dose 20 mg/kg, route po; conditions: in vivo
In short: (§2)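 Male SD rats (180−220 g) dosed orally at 2, 6 or 20 mg/kg in escalating fashion, handled as in the mouse study: 12 h fast, acetonitrile extraction of plasma, LC−MS/MS quantification. AUC0−t by trapezoidal method to the last measurable concentration.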

[8] = AUC(0 to t) in Sprague-Dawley rat at 2 mg/kg, po measured upto 24 hrs by LC-MS/MS method; assay type: ADME, organism-based; parameters: dose 2 mg/kg, time < 24 hrs, route po; conditions: in vivo; in short: as §2
[9] = AUC(0 to t) in Sprague-Dawley rat at 20 mg/kg, po measured upto 24 hrs by LC-MS/MS method; assay type: ADME, organism-based; parameters: dose 20 mg/kg, time < 24 hrs, route po; conditions: in vivo; in short: as §2
[10] = Half life in Sprague-Dawley rat at 2 mg/kg, po measured upto 24 hrs by LC-MS/MS method; assay type: ADME, organism-based; conditions: in vivo
In short: (§3)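 Male SD rats (180−220 g) given single oral doses of 2, 6 and 20 mg/kg; handled as in the mouse PK study (fasted 12 h before and 2 h after dosing, 5% DMSO/5% Tween 80/90% saline formulation). In a separate 6 mg/kg p.o. set, blood and brain were sampled together. Plasma and brain levels by LC−MS/MS.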

[11] = Ratio of AUC(0 to t) in Sprague-Dawley rat brain to plasma at 6 mg/kg, po measured upto 24 hrs by LC-MS/MS method; assay type: ADME, organism-based; conditions: brain and plasma; in short: as §3
[12] = Metabolic stability in rat liver microsomes assessed as half life; assay type: ADME, Microsome
[13] = Metabolic stability in human liver microsomes assessed as intrinsic clearance; assay type: ADME, Microsome; conditions: read-out: CLH
[14] = Metabolic stability in mouse liver microsomes assessed as intrinsic clearance; assay type: ADME, Microsome; conditions: read-out: CLH
CYP2D6 = CYP2D6 (Homo sapiens, UniProt P10635); assay: Inhibition of human liver microsome CYP2D6 at 0.10 to 50 uM preincubated with NADPH for 0.5 hrs followed by substrate addition by LC-MS/MS method relative to control; assay type: ADME; conditions: liver microsomes, dose 0.1-50 µM
Chain of CYP2D6 (P10635 whole entry): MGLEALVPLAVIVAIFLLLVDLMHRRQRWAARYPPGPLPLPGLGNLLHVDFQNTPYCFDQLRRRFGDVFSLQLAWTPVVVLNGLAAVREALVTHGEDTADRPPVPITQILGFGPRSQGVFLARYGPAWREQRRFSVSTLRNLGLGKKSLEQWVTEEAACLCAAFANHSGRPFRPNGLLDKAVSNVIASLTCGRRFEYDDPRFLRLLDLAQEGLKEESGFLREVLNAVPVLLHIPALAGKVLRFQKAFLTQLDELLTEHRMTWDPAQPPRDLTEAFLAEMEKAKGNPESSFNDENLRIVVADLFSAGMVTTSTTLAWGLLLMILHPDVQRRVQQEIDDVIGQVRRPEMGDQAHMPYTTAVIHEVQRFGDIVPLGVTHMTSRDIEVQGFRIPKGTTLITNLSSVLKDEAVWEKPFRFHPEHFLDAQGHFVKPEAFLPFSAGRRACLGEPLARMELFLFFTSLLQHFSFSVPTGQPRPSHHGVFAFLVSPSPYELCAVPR

CYP2C9 = CYP2C9 (Homo sapiens, UniProt P11712); assay: Ratio of IC50 for human liver microsome CYP2C9 in absence of NADPH to IC50 for human liver microsome CYP2C9 in presence of NADPH; conditions: liver microsomes, read-out: Ratio IC50
Chain of CYP2C9 (P11712 whole entry): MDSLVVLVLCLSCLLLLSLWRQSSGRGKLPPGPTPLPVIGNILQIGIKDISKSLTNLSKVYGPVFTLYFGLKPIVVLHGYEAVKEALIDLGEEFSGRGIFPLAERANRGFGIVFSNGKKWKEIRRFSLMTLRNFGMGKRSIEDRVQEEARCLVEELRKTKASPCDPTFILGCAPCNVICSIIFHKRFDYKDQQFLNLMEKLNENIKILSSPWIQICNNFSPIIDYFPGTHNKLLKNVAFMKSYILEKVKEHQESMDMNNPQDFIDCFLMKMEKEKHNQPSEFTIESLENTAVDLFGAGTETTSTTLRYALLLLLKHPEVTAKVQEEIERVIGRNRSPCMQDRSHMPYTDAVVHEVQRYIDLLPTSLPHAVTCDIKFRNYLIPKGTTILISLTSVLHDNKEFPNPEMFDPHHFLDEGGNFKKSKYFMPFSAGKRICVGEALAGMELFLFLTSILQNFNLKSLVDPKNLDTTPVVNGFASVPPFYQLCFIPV

CYP3A4 = CYP3A4 (Homo sapiens, UniProt P08684); assay: Ratio of IC50 for human liver microsome CYP3A4 using testosterone as substrate in absence of NADPH to IC50 for human liver microsome CYP3A4 using testosterone as substrate in presence of NADPH; conditions: liver microsomes, probe testosterone, read-out: Ratio IC50
Chain of CYP3A4 (P08684 whole entry): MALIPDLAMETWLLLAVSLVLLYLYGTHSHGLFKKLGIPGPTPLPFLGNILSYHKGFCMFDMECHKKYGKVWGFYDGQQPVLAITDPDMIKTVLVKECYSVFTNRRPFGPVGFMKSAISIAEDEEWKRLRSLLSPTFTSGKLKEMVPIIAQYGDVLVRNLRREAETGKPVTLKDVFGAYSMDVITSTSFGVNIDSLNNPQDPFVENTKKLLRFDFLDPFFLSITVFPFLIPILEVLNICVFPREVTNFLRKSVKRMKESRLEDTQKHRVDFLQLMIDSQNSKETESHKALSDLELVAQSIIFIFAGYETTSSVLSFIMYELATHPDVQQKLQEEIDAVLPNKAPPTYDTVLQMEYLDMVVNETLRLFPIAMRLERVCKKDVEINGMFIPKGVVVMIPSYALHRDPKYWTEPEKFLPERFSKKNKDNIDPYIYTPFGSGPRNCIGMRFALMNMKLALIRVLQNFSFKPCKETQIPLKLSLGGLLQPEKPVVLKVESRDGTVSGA
In short: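 Human liver microsomes preincubated 0.5 h with 0.10−50 μM compound, with or without NADPH, then CYP-specific probe substrates added (CYP3A4 with midazolam 1′-hydroxylation and with testosterone 6β-hydroxylation). Metabolites quantified by LC−MS/MS; % activity remaining computed against no-compound control. IC50 fitted by Probit model; ratio = IC50(−NADPH)/IC50(+NADPH).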

Cytochrome P450 1A2 = Cytochrome P450 1A2 (Homo sapiens, UniProt P05177); assay: Time dependent inhibition of human liver microsome CYP1A2 preincubated for 0.5 hrs in absence of NADPH followed by substrate addition by LC-MS/MS method; assay type: ADME, microsomes
Chain of Cytochrome P450 1A2 (P05177 whole entry): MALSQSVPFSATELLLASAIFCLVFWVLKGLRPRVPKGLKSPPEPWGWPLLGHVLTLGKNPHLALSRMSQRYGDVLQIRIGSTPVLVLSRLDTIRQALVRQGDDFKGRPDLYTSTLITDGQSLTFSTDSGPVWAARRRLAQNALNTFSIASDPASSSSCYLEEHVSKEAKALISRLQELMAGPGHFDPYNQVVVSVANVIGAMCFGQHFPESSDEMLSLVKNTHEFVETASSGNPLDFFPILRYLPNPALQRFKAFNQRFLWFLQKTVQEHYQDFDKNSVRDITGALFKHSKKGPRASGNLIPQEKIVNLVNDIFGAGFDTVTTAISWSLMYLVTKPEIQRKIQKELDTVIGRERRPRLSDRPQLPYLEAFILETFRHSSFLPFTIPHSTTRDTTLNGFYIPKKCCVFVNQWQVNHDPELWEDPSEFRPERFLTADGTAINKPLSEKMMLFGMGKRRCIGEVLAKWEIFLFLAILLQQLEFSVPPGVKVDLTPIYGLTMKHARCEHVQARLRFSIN
In short: (§4)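 Human liver microsomes preincubated 0.5 h with 0.10–50 μM test compound, with or without NADPH, then CYP-specific probe substrate added and incubation continued. Metabolite measured by LC-MS/MS; % activity remaining relative to no-compound control; IC50 fitted by Probit model. For CYP3A4, midazolam 1′-hydroxylation and testosterone 6β-hydroxylation were read separately.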

Cytochrome P450 2B6 = Cytochrome P450 2B6 (Homo sapiens, UniProt P20813); assay: Time dependent inhibition of human liver microsome CYP2B6 preincubated for 0.5 hrs in absence of NADPH followed by substrate addition by LC-MS/MS method; assay type: ADME, microsomes; in short: as §4
Chain of Cytochrome P450 2B6 (P20813 whole entry): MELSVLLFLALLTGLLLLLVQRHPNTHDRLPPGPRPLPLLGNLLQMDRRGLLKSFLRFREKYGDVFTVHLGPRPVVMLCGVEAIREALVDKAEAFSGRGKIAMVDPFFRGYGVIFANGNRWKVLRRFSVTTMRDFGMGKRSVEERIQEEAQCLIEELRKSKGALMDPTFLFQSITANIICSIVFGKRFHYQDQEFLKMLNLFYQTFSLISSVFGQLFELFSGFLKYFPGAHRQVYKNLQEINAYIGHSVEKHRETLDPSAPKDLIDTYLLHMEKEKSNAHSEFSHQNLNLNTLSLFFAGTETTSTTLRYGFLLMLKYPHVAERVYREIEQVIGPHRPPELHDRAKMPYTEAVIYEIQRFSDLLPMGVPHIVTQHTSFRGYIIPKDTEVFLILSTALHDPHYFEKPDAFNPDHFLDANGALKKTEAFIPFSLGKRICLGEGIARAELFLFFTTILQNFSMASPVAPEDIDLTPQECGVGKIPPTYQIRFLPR

CYP2B6 = CYP2B6 (Homo sapiens, UniProt P20813); assay: Ratio of IC50 for human liver microsome CYP2B6 in absence of NADPH to IC50 for human liver microsome CYP2B6 in presence of NADPH; conditions: liver microsomes, read-out: Ratio IC50
Chain of CYP2B6 (P20813 whole entry): as above

[15] = target: Potassium voltage-gated channel subfamily KQT member 2/member 3 (Rattus norvegicus) (UniProt O88943+O88944); assay: Agonist activity at rat KCNQ2/3 channel expressed in CHO cells assessed as shift of half voltage of maximal activation at 0.1 uM by patch clamp method; assay type: cell-based; conditions: filed as agonist
In short: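 Whole-cell patch clamp at room temperature on CHO cells (DMEM/F12, 10% FBS) transiently co-transfected with EGFP and hKCNQ1, rKCNQ2, rKCNQ3 A278T, hKCNQ4 or hKCNQ5; KCNQ2/3 at 1:1 cDNA ratio. Pipette solution 145 mM KCl, 5 mM MgATP, pH 7.3; bath 140 mM NaCl, 5 mM KCl, pH 7.4, under perfusion. V1/2 from Boltzmann fits; I/I0 is current amplitude with versus without compound; n = 4−6.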

Brain = assay: Anticonvulsant activity in MES induced Kunming mouse model of seizure assessed as EC50 in brain; assay type: functional, tissue-based

**Q.** Which TD50 at 1 h ([1]; Kunming) does the source give for `CCOC(=O)Nc1ccc(NCc2ccc(F)cc2)cc1N` [EZOGABINE] here?
**A.** 188 mg/kg

**Q.** And the Activity ([1]; po, 1 h, DDE = dose-dependent effect)?
**A.** Dde

**Q.** And the Activity [2]?
**A.** Toxic

**Q.** Which Tmax [3] does the source give for `C#CCN(Cc1ccc(F)cc1)c1cc(C)c(NC(=O)OC)c(C)c1` here?
**A.** 15 min

**Q.** What about the AUC(0-t) at 24 h [4] of the same compound?
**A.** 531 ng·h/mL

**Q.** And the Tmax [5]?
**A.** 40.2 min

**Q.** What about the Tmax [6] of the same compound?
**A.** 15 min

**Q.** What about the Cmax [7] of the same compound?
**A.** 323 ng/mL

**Q.** And the AUC(0-t) at 24 h [8]?
**A.** 247 ng·h/mL

**Q.** And the AUC(0-t) at 24 h [9]?
**A.** 1920 ng·h/mL

**Q.** And the half-life [10]?
**A.** 103 min

**Q.** What about the Kp at 24 h [11] of the same compound?
**A.** 2.86

**Q.** And the half-life [12]?
**A.** 23.7 min

**Q.** What about the CLint scaled [13] of the same compound?
**A.** 62.7 mL/min/kg

**Q.** And the CLint scaled [14]?
**A.** 438 mL/min/kg

**Q.** What about the inhibition at 0.5 h, up to 50 µM (CYP2D6) of the same compound?
**A.** < 25%

**Q.** And the IC50 shift (CYP2C9)?
**A.** < 1.5

**Q.** And the IC50 shift (CYP3A4)?
**A.** < 1.5

**Q.** What about the IC50 (Cytochrome P450 1A2) of the same compound?
**A.** 142 µM

**Q.** And the IC50 (Cytochrome P450 2B6)?
**A.** 141 µM

**Q.** And the IC50 shift (CYP2B6)?
**A.** > 1.5

**Q.** What about the Activity [15] of the same compound?
**A.** -60.2 mV

**Q.** What about the EC50 (Brain) of the same compound?
**A.** 70 nM
